In ChEMBL document CHEMBL1143019, “Hybrid molecules of estrone: new compounds with potential antibacterial, antifungal, and antiproliferative activities” (2007):

Key:
[1] = test system: Staphylococcus aureus; experiment: Antibacterial activity against Staphylococcus aureus SG 511 after 24 hrs by micro-broth dilution method; type: functional; details: SG 511, 24 h
In short: (§1)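 Microbroth dilution per NCCLS guidelines. Bacteria grown overnight at 37 °C in Mueller–Hinton broth. Compound solution serially diluted twofold in MHB, then wells inoculated to a final 5×10⁵ CFU/mL. Incubated 24 h at 37 °C. MIC (µg/mL) read on an automatic plate reader as the lowest dilution allowing no visible growth.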

[2] = test system: Staphylococcus aureus; experiment: Antibacterial activity against methicillin-resistant Staphylococcus aureus 994/93 after 24 hrs by micro-broth dilution method; type: functional
In short: (§2)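 Broth microdilution per NCCLS in Mueller–Hinton broth. Overnight cultures grown at 37 °C. Compound serially diluted twofold, then wells inoculated to a final 5×10⁵ CFU/mL. Plates held at 37 °C for 24 h. MIC (µg/mL) read on an automatic plate reader as the lowest dilution with no visible growth.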

[3] = test system: Staphylococcus aureus; experiment: Antibacterial activity against methicillin-resistant Staphylococcus aureus 134/94 after 24 hrs by microbroth dilution method; type: functional; in short: as §2
[4] = test system: Micrococcus luteus; experiment: Antibacterial activity against Micrococcus luteus ATCC 10240 after 24 hrs by microbroth dilution method; type: functional; details: ATCC 10240, 24 h; in short: as §1
[5] = test system: Enterococcus faecalis; experiment: Antibacterial activity against Enterococcus faecalis 1528 after 24 hrs by micro-broth dilution method; type: functional; in short: as §1
[6] = test system: Mycolicibacterium smegmatis; experiment: Antimicrobial activity against Mycobacterium smegmatis SG 987 after 24 hrs by micro-broth dilution method; type: functional; in short: as §1
[7] = test system: Mycolicibacterium aurum; experiment: Antimicrobial activity against Mycobacterium aurum SB 66 after 24 hrs by micro-broth dilution method; type: functional; in short: as §1
[8] = test system: Mycolicibacterium vaccae; experiment: Antimicrobial activity against Mycobacterium vaccae 10670 after 24 hrs by micro-broth dilution method; type: functional; in short: as §1
[9] = test system: Mycolicibacterium fortuitum; experiment: Antimicrobial activity against Mycobacterium fortuitum Borstel after 24 hrs by microbroth dilution method; type: functional; in short: as §1
[10] = test system: Mycobacterium tuberculosis; experiment: Antimicrobial activity against Mycobacterium tuberculosis My 331/88 after 14 days; type: functional; details: 336 h
[11] = test system: Mycobacterium tuberculosis; experiment: Antimicrobial activity against Mycobacterium tuberculosis My 331/88 after 21 days; type: functional; details: 504 h
[12] = test system: Mycobacterium avium; experiment: Antimicrobial activity against Mycobacterium avium My 330/88 after 14 days; type: functional; details: 336 h
[13] = test system: Mycobacterium avium; experiment: Antimicrobial activity against Mycobacterium avium My 330/88 after 21 days; type: functional; details: 504 h
[14] = test system: Mycobacterium kansasii; experiment: Antimicrobial activity against Mycobacterium kansasii My 235/80 after 7 days; type: functional; details: 168 h
In short: (§3)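 Run in Šula semisynthetic liquid medium containing bovine serum. Compounds added as DMSO solutions at final concentrations of […]. Each strain was also inoculated onto Löwenstein–Jensen medium to control inoculum sterility and growth.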

[15] = test system: Mycobacterium kansasii; experiment: Antimicrobial activity against Mycobacterium kansasii My 235/80 after 14 days; type: functional; details: 336 h; in short: as §3
[16] = test system: Mycobacterium kansasii; experiment: Antimicrobial activity against Mycobacterium kansasii My 235/80 after 21 days; type: functional; details: 504 h; in short: as §3
[17] = test system: Mycobacterium kansasii; experiment: Antimicrobial activity against Mycobacterium kansasii My 6509/96 after 7 days; type: functional; details: 168 h; in short: as §3
[18] = test system: Mycobacterium kansasii; experiment: Antimicrobial activity against Mycobacterium kansasii My 6509/96 after 14 days; type: functional; details: 336 h; in short: as §3
[19] = test system: Mycobacterium kansasii; experiment: Antimicrobial activity against Mycobacterium kansasii My 6509/96 after 21 days; type: functional; details: 504 h; in short: as §3
[20] = test system: Candida albicans; experiment: Antifungal activity against Candida albicans ATCC 44859 after 24 hrs; type: functional; details: ATCC 44859, 24 h
In short: (§4)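 Modified NCCLS M27-A broth microdilution with clinical isolates subcultured on Sabouraud dextrose agar. Suspensions diluted 1:50 in RPMI 1640 to give a final inoculum of 0.5–2.5×10³ CFU/mL for yeasts or 0.5–5×10⁴ CFU/mL for molds. The RPMI had L-glutamine, no bicarbonate, and 0.165 M MOPS to pH 7.0. Twofold dilutions from 250 to 0.49. Plates held at 35 °C, humid, without agitation. MIC is the lowest concentration giving ≥80% inhibition versus drug-free control, read at 24 and 48 h.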

[21] = test system: Candida albicans; experiment: Antifungal activity against Candida albicans ATCC 44859 after 48 hrs; type: functional; details: ATCC 44859, 48 h; in short: as §4
[22] = test system: Candida tropicalis; experiment: Antifungal activity against Candida tropicalis 156 after 24 hrs; type: functional; in short: as §4
[23] = test system: Candida tropicalis; experiment: Antifungal activity against Candida tropicalis 156 after 48 hrs; type: functional; in short: as §4
[24] = test system: Pichia kudriavzevii; experiment: Antifungal activity against Candida krusei E28 after 24 hrs; type: functional; in short: as §4
[25] = test system: Pichia kudriavzevii; experiment: Antifungal activity against Candida krusei E28 after 48 hrs; type: functional; in short: as §4
[26] = test system: Nakaseomyces glabratus; experiment: Antifungal activity against Candida glabrata 20/I after 24 hrs; type: functional; in short: as §4
[27] = test system: Nakaseomyces glabratus; experiment: Antifungal activity against Candida glabrata 20/I after 48 hrs; type: functional; in short: as §4
[28] = test system: Trichosporon beigelii; experiment: Antifungal activity against Trichosporon beigelii 1188 after 24 hrs; type: functional; in short: as §4
[29] = test system: Trichosporon beigelii; experiment: Antifungal activity against Trichosporon beigelii 1188 after 48 hrs; type: functional; in short: as §4
[30] = test system: Aspergillus fumigatus; experiment: Antifungal activity against Aspergillus fumigatus 231 after 24 hrs; type: functional; in short: as §4
[31] = test system: Aspergillus fumigatus; experiment: Antifungal activity against Aspergillus fumigatus 231 after 48 hrs; type: functional; in short: as §4
[32] = test system: Lichtheimia corymbifera; experiment: Antifungal activity against Absidia corymbifera 272 after 24 hrs; type: functional; in short: as §4
[33] = test system: Lichtheimia corymbifera; experiment: Antifungal activity against Absidia corymbifera 272 after 48 hrs; type: functional; in short: as §4
[34] = test system: Trichophyton benhamiae; experiment: Antifungal activity against Trichophyton mentagrophytes 445 after 72 hrs; type: functional, Arthroderma benhamiae
In short: (§5)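 Same modified M27-A microdilution with the mold inoculum of 0.5–5×10⁴ CFU/mL. Medium was RPMI 1640 with L-glutamine, no bicarbonate, and 0.165 M MOPS at pH 7.0. Twofold dilutions from 250 to 0.49. Incubated at 35 °C in a humid atmosphere.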

[35] = test system: Trichophyton benhamiae; experiment: Antifungal activity against Trichophyton mentagrophytes 445 after 120 hrs; type: functional, Arthroderma benhamiae; in short: as §5
[36] = test system: L929; experiment: Antiproliferative activity against mouse L929 cells after 72 hrs; type: functional; details: L929, 72 h
In short: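 About 10,000 adherent cells per well in RPMI 1640 with 10% heat-inactivated FBS and penicillin/streptomycin, without HEPES. Exposed to 10 concentrations for 72 h at 37 °C in humidified 5% CO₂. Monolayers fixed with glutaraldehyde, stained 15 min with 0.05% methylene blue, and eluted with 0.33 N HCl; OD read at 630 nm. GI50 derived from dose–response curves relative to control.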

[37] = test system: K562; experiment: Antiproliferative activity against human K562 cells after 72 hrs; type: functional; details: K562, 72 h
In short: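 About 10,000 suspension cells per well in RPMI 1640 with 10% heat-inactivated FBS and penicillin/streptomycin, without HEPES. Exposed to 10 concentrations for 72 h at 37 °C in humidified 5% CO₂. Wells diluted 1:50 in CASYTON and counted electronically, each result the mean of three successive counts. GI50 is where the concentration–response curve crosses 50% of control cell count.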

[38] = test system: HeLa; experiment: Cytotoxicity against human HeLa cells after 72 hrs; type: functional; details: for CC50: Homo sapiens, HeLa, 72 h
In short: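 About 10,000 cells per well in RPMI 1640 were preincubated 48 h without compound. The 10 test concentrations were then applied onto the monolayers and incubated 72 h at 37 °C in humidified 5% CO₂. Monolayers fixed with glutaraldehyde, stained with 0.05% methylene blue, and eluted with 0.33 N HCl; optical density measured at 630 nm.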

SMILES | MIC [1] [µg/mL] | MIC [2] [µg/mL] | MIC [3] [µg/mL] | MIC [4] [µg/mL] | MIC [5] [µg/mL] | MIC [6] [µg/mL] | MIC [7] [µg/mL] | MIC [8] [µg/mL] | MIC [9] [µg/mL] | MIC [10] [µM] | MIC [11] [µM] | MIC [12] [µM] | MIC [13] [µM] | MIC [14] [µM] | MIC [15] [µM] | MIC [16] [µM] | MIC [17] [µM] | MIC [18] [µM] | MIC [19] [µM] | MIC [20] [µM] | further results
C[C@]12CC[C@@H]3c4ccc(OCCCCCCC[n+]5ccc(SCc6ccccc6)cc5)cc4CC[C@H]3[C@@H]1CCC2=O.[Br-] | 3.12 | 3.12 | 3.12 | 0.4 | 6.25 | 1.56 | 3.12 | 1.56 | 6.25 | 4 | 8 | 2 | 2 | 8 | 8 | 8 | 8 | 8 | 16 | 3.9 | MIC [21]: 3.9 µM; MIC [22]: 15.6 µM; MIC [23]: 15.6 µM; MIC [24]: 7.8 µM; MIC [25]: 7.8 µM; MIC [26]: 15.6 µM; MIC [27]: 15.6 µM; MIC [28]: 3.9 µM; MIC [29]: 7.8 µM; MIC [30]: 15.6 µM; MIC [31]: 31 µM; MIC [32]: 31 µM; MIC [33]: 31 µM; MIC [34]: 7.8 µM; MIC [35]: 7.8 µM; GI50 [36]: 4 µg/mL; GI50 [37]: 2.3 µg/mL; CC10 [38]: 1.2 µg/mL; CC50 [38]: 3.1 µg/mL
C[C@]12CC[C@@H]3c4ccc(OCCCCCCC[n+]5ccccc5)cc4CC[C@H]3[C@@H]1CCC2=O.[Br-] | 3.12 | 6.25 | 25 | 0.8 | 12.5 | 3.12 | 6.25 | 3.12 | 6.25 | 16 | 32 | 32 | 32 | 16 | 32 | 32 | 16 | 32 | 32 | 3.9 | MIC [21]: 3.9 µM; MIC [22]: 15.6 µM; MIC [23]: 15.6 µM; MIC [24]: 15.6 µM; MIC [25]: 31.3 µM; MIC [26]: 7.8 µM; MIC [27]: 15.6 µM; MIC [28]: 3.9 µM; MIC [29]: 7.8 µM; MIC [30]: 3.9 µM; MIC [31]: 62.5 µM; MIC [32]: > 250 µM; MIC [33]: > 250 µM; MIC [34]: 31.3 µM; MIC [35]: 62.5 µM; GI50 [36]: 16.7 µg/mL; GI50 [37]: 5.3 µg/mL; CC10 [38]: 5.1 µg/mL; CC50 [38]: 17.5 µg/mL
